What all share (format): ADME
Data set [1] in a line: The half-life for cyclization reaction at pH 2.4. Summed up:
(§1)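 Amines generated from the 2-nitroaryl amides, incubated at 37 °C in aqueous buffer of ionic strength 0.01 M. Cyclization followed at the same time by UV/vis spectrophotometry in thermostated stoppered cuvettes and by C-18 reverse-phase HPLC (MeOH/10 mM phosphate pH 7 mobile phase). Runs lasted 4 h at first, extended to about 4 half-lives when product formed. Pseudo-first-order k_obs was taken from first-order loss of amine peak area.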

The nature of data set [2]: The observed pseudo-first-order rate constants of compound for cyclization reaction at pH 2.4. Summed up:
as §1

Data set [3] can be described thus: The observed pseudo-first-order rate constant of compound for cyclization reaction at pH 2.4. The method in brief:
as §1

A short description of data set [4]: The half-life for cyclization reaction at pH 6.8. Summed up:
as §1

Data set [5] in a line: The observed pseudo-first-order rate constant of compound for cyclization reaction at pH 6.8. The method in brief:
as §1

By half-life is commonly meant how long it takes for the measured level to halve. A high value points to slow loss.

The compound `COc1ccc(NC(=O)c2cccc3cccc(N)c23)cc1` yielded a half-life in data set [1] of 6.3 min. The K obs in data set [2] came out at 0.11 min⁻¹.
The compound `COc1ccc(NC(=O)Cc2ccccc2N)cc1` came in with a half-life in data set [1] of 260 min. The same compound returned a K obs in data set [3] of 0.0026 min⁻¹.
For the compound `CC(=O)c1ccc(NC(=O)C(C)(C)c2ccccc2N)cc1`, the half-life in data set [4] turned out to be 35 min. Also, the K obs in data set [5] was 0.02 min⁻¹; in data set [3], 21 min⁻¹. The same compound came in with a T1/2 in data set [1] of 0.033 min.
For the compound `COc1ccc(NC(=O)C(C)(C)c2ncccc2N)cc1`, the half-life in data set [4] turned out to be 530 min; in data set [1], 8.9 min. Also, the K obs in data set [5] is 0.0013 min⁻¹; in data set [3], 0.078 min⁻¹.
Compound `COc1ccc(NC(=O)C(C)(C)c2ccccc2N)cc1` had a half-life in data set [4] of 72 min. The K obs was determined as 0.0096 min⁻¹ in data set [5] and 10 min⁻¹ in data set [3]. For the same compound, the T1/2 in data set [1] is 0.07 min.
`CCC(CC)(C(=O)Nc1ccc(OC)cc1)c1ccccc1N`: the half-life worked out at 250 min in data set [4] and 0.43 min in data set [1]. Moreover, the K obs in data set [5] came to 0.028 min⁻¹; in data set [3], 1.64 min⁻¹.
In data set [1], `COc1ccc(NC(=O)CS(=O)(=O)c2c(C)cccc2N)cc1` had a half-life of 1700 min. In addition, the K obs in data set [3] stood at 0.0004 min⁻¹.
For the compound `COc1ccc(NC(=O)c2c(C)nn(-c3ccccc3)c2-c2ccccc2N)cc1`, in data set [1], the half-life was 36 min. The K obs in data set [3] stood at 0.019 min⁻¹.
As for `Nc1ccccc1CCC(=O)Nc1cnc2ccccc2c1`, the half-life in data set [1] turned out to be 32 min. The compound further gave a K obs in data set [3] of 0.022 min⁻¹.
Compound `Nc1ccccc1CC(=O)Nc1cnc2ccccc2c1` returned a half-life in data set [1] of 87 min. In data set [2], the K obs came to 0.008 min⁻¹.
In the case of `COc1ccc(NC(=O)[C@@H]2CCCN2C(=O)c2ccccc2N)cc1`, the half-life in data set [1] was 74 min. In data set [3], this compound gave a K obs of 0.0094 min⁻¹.
On to `COc1ccc(NC(=O)Cn2ncc3cccc(N)c32)cc1`, for which the half-life in data set [1] stood at 83 min. The K obs in data set [3] was 0.0084 min⁻¹.
As to `COc1ccc(NC(=O)CCc2ccccc2N)cc1`, in data set [1], the half-life was determined as 58 min. Besides, the K obs in data set [3] was found to be 0.012 min⁻¹.
Consider `COc1ccc(NC(=O)C(C)(C)c2cc(C(=O)NCCN(C)C)ccc2N)cc1`, for which the half-life in data set [4] came out at 770 min; in data set [1] it was 0.27 min. The K obs was found to be 0.0009 min⁻¹ in data set [5] and 2.58 min⁻¹ in data set [3].
For `CC(C)(C(=O)Nc1ccccc1)c1ccccc1N`, in data set [4], the half-life stood at 35 min. Also, the K obs in data set [5] was found to be 0.02 min⁻¹; in data set [3], 21 min⁻¹. Also, in data set [1], the T1/2 is given as 0.033 min.
For the compound `COc1ccc(N(C)C(=O)C(C)(C)c2ccccc2N)cc1`, the figures for the half-life in data set [4] and in data set [1] were 800 min and 0.28 min, respectively. Besides, the K obs came to 0.0009 min⁻¹ in data set [5] and 2.5 min⁻¹ in data set [3].
In data set [4], `CN(C)c1ccc(NC(=O)C(C)(C)c2ccccc2N)cc1` came in with a half-life of 71 min. This compound showed a K obs in data set [5] of 0.0097 min⁻¹.
Compound `COc1ccc(NC(=O)C(C)c2ccccc2N)cc1` (stereo not given) gave a half-life in data set [1] of 16 min. This compound had a K obs in data set [3] of 0.043 min⁻¹.

The values above are taken from ChEMBL document CHEMBL1127317 (J Med Chem, 1994).
